# Experimental data taken from ChEMBL document CHEMBL1156237, “Antiviral activity of benzimidazole derivatives. II. Antiviral activity of 2-phenylbenzimidazole derivatives” (Bioorg Med Chem, 2010).
# Activity calls are given as the source filed them. Unless noted, the calls are words filed in the database; no cut-off is given here.
# Test system: Bovine viral diarrhea virus 1
# Experiment: Antiviral activity against Bovine viral diarrhea virus NADL infected in MDBK cells assessed as protection from virus-induced cytopathogenicity after 3 to 4 days by MTT method
# Assay type: functional, organism-based, Bovine viral diarrhea virus 1-NADL
# Conditions: Bovine viral diarrhea virus isolates and strains, MDBK
# Procedure, shortened: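 Cytopathogenicity protection assay. MDBK cells at 3 × 10^4/well, grown overnight to confluence. Infected with BVDV NADL at m.o.i. 0.01 in MEM-E with 0.5% inactivated FBS, 1 mM Na pyruvate and 1% kanamycin. Serial compound dilutions added after 1 h. After 3–4 days at 37 °C, viability read by MTT; EC50 is the concentration giving 50% protection.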
row,Compound,EC50 [µM]
1,CCC(=O)Nc1ccc(-c2nc3cc(C(F)(F)F)ccc3n2C2CCCCC2)cc1,> 18
2,CN1CCN(CC(=O)Nc2ccc(-c3nc4cc(C(F)(F)F)ccc4n3C)cc2)CC1,15
3,Cn1c(-c2ccc(NC(=O)CN3CCN(c4ccccc4)CC3)cc2)nc2cc(C(F)(F)F)ccc21,> 1.4
4,Cn1c(-c2ccc(NC(=O)CN3CCOCC3)cc2)nc2cc(C(F)(F)F)ccc21,> 100

# Test system: Mammalian orthoreovirus 1
# Experiment: Antiviral activity against Reovirus 1 3651 infected in BHK21 cells assessed as protection from virus-induced cytopathogenicity after 3 to 4 days by MTT method
# Assay type: functional, organism-based
# Conditions: BHK-21
row,Compound,Activity
1,CCC(=O)Nc1ccc(-c2nc3cc(C(F)(F)F)ccc3n2C2CCCCC2)cc1,inactive
2,CN1CCN(CC(=O)Nc2ccc(-c3nc4cc(C(F)(F)F)ccc4n3C)cc2)CC1,inactive
3,Cn1c(-c2ccc(NC(=O)CN3CCN(c4ccccc4)CC3)cc2)nc2cc(C(F)(F)F)ccc21,inactive
4,Cn1c(-c2ccc(NC(=O)CN3CCOCC3)cc2)nc2cc(C(F)(F)F)ccc21,inactive

# Test system: not listed separately
# Experiment: Cytotoxicity against african green monkey Vero cells
# Assay type: cell-based
# Conditions: chlorocebus sabaeus
# Procedure, shortened: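 Vero 76 monolayers exposed to serial compound dilutions, run in parallel on the same 24-well plates as the plaque-reduction assays. CC50 is the concentration reducing viability of mock-infected cells by 50%.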
row,Compound,CC50 [µM]
1,CCC(=O)Nc1ccc(-c2nc3cc(C(F)(F)F)ccc3n2C2CCCCC2)cc1,> 100
2,CN1CCN(CC(=O)Nc2ccc(-c3nc4cc(C(F)(F)F)ccc4n3C)cc2)CC1,> 100
3,Cn1c(-c2ccc(NC(=O)CN3CCN(c4ccccc4)CC3)cc2)nc2cc(C(F)(F)F)ccc21,30
4,Cn1c(-c2ccc(NC(=O)CN3CCOCC3)cc2)nc2cc(C(F)(F)F)ccc21,> 100

# Test system: not listed separately
# Experiment: Cytotoxicity against human MT4 cells after 96 hrs by MTT assay
# Assay type: cell-based
# Conditions: MT4 cells
# Procedure, shortened: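 Exponentially growing MT-4 cells at 1 × 10^5 cells/mL in RPMI-1640 with 10% FCS, exposed to serial compound dilutions at 37 °C, 5% CO2. Viability by MTT after 96 h; CC50 is the concentration reducing viability of mock-infected cells by 50%.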
row,Compound,CC50 at 96 h [µM]
1,CCC(=O)Nc1ccc(-c2nc3cc(C(F)(F)F)ccc3n2C2CCCCC2)cc1,17
2,CN1CCN(CC(=O)Nc2ccc(-c3nc4cc(C(F)(F)F)ccc4n3C)cc2)CC1,22
3,Cn1c(-c2ccc(NC(=O)CN3CCN(c4ccccc4)CC3)cc2)nc2cc(C(F)(F)F)ccc21,1.5
4,Cn1c(-c2ccc(NC(=O)CN3CCOCC3)cc2)nc2cc(C(F)(F)F)ccc21,≥ 100

# Test system: Human alphaherpesvirus 1
# Experiment: Antiviral activity against HSV1 KOS infected in african green monkey Vero cells after 3 days by plaque reduction assay
# Assay type: functional, organism-based
# Conditions: Human alphaherpesvirus 1, KOS, 72 h
# Procedure, shortened: (§1)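 Plaque reduction assay. Vero 76 cells at 2 × 10^5/well, grown overnight to confluence in D-MEM with 10% FBS. Infected 2 h with 50–100 PFU/well, unadsorbed virus removed. Overlay of D-MEM with 1% inactivated FBS and 0.75% methylcellulose, with or without serial compound dilutions. Incubated at 37 °C for 3 days (HSV-1 KOS, CVB-2 Ohio-1) or 5 days (RSV A2). Fixed and stained with crystal violet in 50% ethanol; plaques counted; EC50 by linear regression.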
row,Compound,EC50 [µM]
1,CCC(=O)Nc1ccc(-c2nc3cc(C(F)(F)F)ccc3n2C2CCCCC2)cc1,> 100
2,CN1CCN(CC(=O)Nc2ccc(-c3nc4cc(C(F)(F)F)ccc4n3C)cc2)CC1,> 100
3,Cn1c(-c2ccc(NC(=O)CN3CCN(c4ccccc4)CC3)cc2)nc2cc(C(F)(F)F)ccc21,> 30
4,Cn1c(-c2ccc(NC(=O)CN3CCOCC3)cc2)nc2cc(C(F)(F)F)ccc21,> 100

# Test system: Yellow fever virus
# Experiment: Antiviral activity against Yellow fever virus 17D infected in BHK cells assessed as protection from virus-induced cytopathogenicity after 3 to 4 days by MTT method
# Assay type: functional, organism-based
# Conditions: not given
row,Compound,EC50 [µM]
1,CCC(=O)Nc1ccc(-c2nc3cc(C(F)(F)F)ccc3n2C2CCCCC2)cc1,> 15
2,CN1CCN(CC(=O)Nc2ccc(-c3nc4cc(C(F)(F)F)ccc4n3C)cc2)CC1,7
3,Cn1c(-c2ccc(NC(=O)CN3CCN(c4ccccc4)CC3)cc2)nc2cc(C(F)(F)F)ccc21,> 100
4,Cn1c(-c2ccc(NC(=O)CN3CCOCC3)cc2)nc2cc(C(F)(F)F)ccc21,> 100

# Test system: Vaccinia virus
# Experiment: Antiviral activity against Vaccinia virus Elstree-Lister infected in african green monkey Vero cells after 3 days by plaque reduction assay
# Assay type: functional, organism-based
# Conditions: Orthopoxvirus vaccinia
row,Compound,Activity
1,CCC(=O)Nc1ccc(-c2nc3cc(C(F)(F)F)ccc3n2C2CCCCC2)cc1,inactive
2,CN1CCN(CC(=O)Nc2ccc(-c3nc4cc(C(F)(F)F)ccc4n3C)cc2)CC1,inactive
3,Cn1c(-c2ccc(NC(=O)CN3CCN(c4ccccc4)CC3)cc2)nc2cc(C(F)(F)F)ccc21,inactive
4,Cn1c(-c2ccc(NC(=O)CN3CCOCC3)cc2)nc2cc(C(F)(F)F)ccc21,inactive

# Test system: Respiratory syncytial virus
# Experiment: Antiviral activity against RSV A2 infected in african green monkey Vero cells after 5 days by plaque reduction assay
# Assay type: functional, organism-based
# Conditions: not given
# Procedure, shortened: as §1
row,Compound,Activity
1,CCC(=O)Nc1ccc(-c2nc3cc(C(F)(F)F)ccc3n2C2CCCCC2)cc1,inactive
2,CN1CCN(CC(=O)Nc2ccc(-c3nc4cc(C(F)(F)F)ccc4n3C)cc2)CC1,inactive
3,Cn1c(-c2ccc(NC(=O)CN3CCN(c4ccccc4)CC3)cc2)nc2cc(C(F)(F)F)ccc21,inactive
4,Cn1c(-c2ccc(NC(=O)CN3CCOCC3)cc2)nc2cc(C(F)(F)F)ccc21,inactive

# Test system: Vesicular stomatitis virus
# Experiment: Antiviral activity against VSV Indiana lab infected in african green monkey Vero cells after 2 days by plaque reduction assay
# Assay type: functional, organism-based
# Conditions: not given
row,Compound,Activity
1,CCC(=O)Nc1ccc(-c2nc3cc(C(F)(F)F)ccc3n2C2CCCCC2)cc1,inactive
2,CN1CCN(CC(=O)Nc2ccc(-c3nc4cc(C(F)(F)F)ccc4n3C)cc2)CC1,inactive
3,Cn1c(-c2ccc(NC(=O)CN3CCN(c4ccccc4)CC3)cc2)nc2cc(C(F)(F)F)ccc21,inactive
4,Cn1c(-c2ccc(NC(=O)CN3CCOCC3)cc2)nc2cc(C(F)(F)F)ccc21,inactive

# Test system: Poliovirus 1
# Experiment: Antiviral activity against Polio virus type1 Sabin strain Chat infected in african green monkey Vero cells after 2 days by plaque reduction assay
# Assay type: functional, organism-based, Human poliovirus 1 strain Sabin
# Conditions: Enterovirus C, 48 h
row,Compound,EC50 [µM]
1,CCC(=O)Nc1ccc(-c2nc3cc(C(F)(F)F)ccc3n2C2CCCCC2)cc1,30
2,CN1CCN(CC(=O)Nc2ccc(-c3nc4cc(C(F)(F)F)ccc4n3C)cc2)CC1,41
3,Cn1c(-c2ccc(NC(=O)CN3CCN(c4ccccc4)CC3)cc2)nc2cc(C(F)(F)F)ccc21,2
4,Cn1c(-c2ccc(NC(=O)CN3CCOCC3)cc2)nc2cc(C(F)(F)F)ccc21,> 100

# Test system: Coxsackievirus B2
# Experiment: Antiviral activity against Human coxsackievirus B2 Ohio-1 infected in african green monkey Vero cells after 3 days by plaque reduction assay
# Assay type: functional, organism-based, Coxsackievirus B2 (strain Ohio-1)
# Conditions: Enterovirus B, Vero, 72 h
# Procedure, shortened: as §1
row,Compound,EC50 [µM]
1,CCC(=O)Nc1ccc(-c2nc3cc(C(F)(F)F)ccc3n2C2CCCCC2)cc1,7
2,CN1CCN(CC(=O)Nc2ccc(-c3nc4cc(C(F)(F)F)ccc4n3C)cc2)CC1,19
3,Cn1c(-c2ccc(NC(=O)CN3CCN(c4ccccc4)CC3)cc2)nc2cc(C(F)(F)F)ccc21,3
4,Cn1c(-c2ccc(NC(=O)CN3CCOCC3)cc2)nc2cc(C(F)(F)F)ccc21,> 100

# Test system: not listed separately
# Experiment: Cytotoxicity against MDBK cells after 48 to 96 hrs by MTT assay
# Assay type: cell-based, Bos taurus
# Conditions: cattle, MDBK cells
# Procedure, shortened: (§2)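 Cell seeding: MDBK at 6 × 10^5 cells/mL in MEM-E with 10% horse serum and 1 mM Na pyruvate; BHK at 1 × 10^6 cells/mL in MEM-E with 10% FBS. Serial compound dilutions, 37 °C, 5% CO2. Viability of mock-infected cells by MTT after 48–96 h; CC50 is the concentration reducing viability by 50%.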
row,Compound,CC50 [µM]
1,CCC(=O)Nc1ccc(-c2nc3cc(C(F)(F)F)ccc3n2C2CCCCC2)cc1,18
2,CN1CCN(CC(=O)Nc2ccc(-c3nc4cc(C(F)(F)F)ccc4n3C)cc2)CC1,44
3,Cn1c(-c2ccc(NC(=O)CN3CCN(c4ccccc4)CC3)cc2)nc2cc(C(F)(F)F)ccc21,1.4
4,Cn1c(-c2ccc(NC(=O)CN3CCOCC3)cc2)nc2cc(C(F)(F)F)ccc21,> 100

# Test system: not listed separately
# Experiment: Cytotoxicity against BHK cells after 48 to 96 hrs by MTT assay
# Assay type: cell-based, Mesocricetus auratus
# Conditions: hamster
# Procedure, shortened: as §2
row,Compound,CC50 [µM]
1,CCC(=O)Nc1ccc(-c2nc3cc(C(F)(F)F)ccc3n2C2CCCCC2)cc1,15
2,CN1CCN(CC(=O)Nc2ccc(-c3nc4cc(C(F)(F)F)ccc4n3C)cc2)CC1,16
3,Cn1c(-c2ccc(NC(=O)CN3CCN(c4ccccc4)CC3)cc2)nc2cc(C(F)(F)F)ccc21,100
4,Cn1c(-c2ccc(NC(=O)CN3CCOCC3)cc2)nc2cc(C(F)(F)F)ccc21,> 100

# Test system: Human immunodeficiency virus 1
# Experiment: Antiviral activity against HIV1 3B infected in human MT4 cells assessed as protection from virus-induced cytopathogenicity after 4 days by MTT method
# Assay type: functional, organism-based
# Conditions: not given
# Procedure, shortened: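 MT-4 cells, 1 × 10^4/well in RPMI with or without serial compound dilutions, infected with HIV-1 IIIB, 100 CCID50 (m.o.i. 0.01). Protection from virus-induced cytopathogenicity read by MTT.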
row,Compound,Activity
1,CCC(=O)Nc1ccc(-c2nc3cc(C(F)(F)F)ccc3n2C2CCCCC2)cc1,inactive
2,CN1CCN(CC(=O)Nc2ccc(-c3nc4cc(C(F)(F)F)ccc4n3C)cc2)CC1,inactive
3,Cn1c(-c2ccc(NC(=O)CN3CCN(c4ccccc4)CC3)cc2)nc2cc(C(F)(F)F)ccc21,inactive
4,Cn1c(-c2ccc(NC(=O)CN3CCOCC3)cc2)nc2cc(C(F)(F)F)ccc21,inactive
